Measurements from different studies.
Protocols differ between the studies behind these lines.
Target: Ephrin type-A receptor 7 (EPHA7, Homo sapiens, UniProt Q15375)

| SMILES | assay | setting | remaining binding |
| --- | --- | --- | --- |
| CN(C)C(=O)Cn1cc(-c2nc([C@@](C)(c3ccc(-c4cnc(N)nc4)cc3)C3CC3)no2)cn1 | cell-free assay, competition with immobilised ligand | 1 µM | 98% |
| O=C(NCC1CCOCC1)c1n[nH]cc1NC(=O)c1c(F)cccc1F | binding, competition with immobilised ligand | 1 µM | 97% |
| F[C@@H]1CCN(c2nccc(-c3cnn4ncccc34)n2)C1 | binding | 1 µM | 100% |
| N#CC1(c2ccccn2)CCN(Cc2cc(C(=O)N3CCCC3)c(=O)n3ccccc23)CC1 | cell-free assay, competition with immobilised ligand | 1 µM | 100% |
| CN(C)c1ncc(F)c(-c2cnn3ncccc23)n1 | binding | 1 µM | 100% |
| CCN1CCN(Cc2ccc(C(=O)Nc3ccc(C)c(Oc4ccc5c(c4)CC(=O)N5)c3)cc2C(F)(F)F)CC1 | binding, competition with immobilised ligand | 1 µM | 89% |
| CN(c1nccc(-c2cnn3ncccc23)n1)C1CC1 | binding | 1 µM | 100% |
| COc1ncc2cc3ccccc3nc2c1C#N | cell-free assay, competition with immobilised ligand | 5 µM | 95% |
| CNC(=O)[C@@H]1CC[C@@H](n2c(-c3ccc4cnccc4c3)nc3ccc(C(=O)NCc4cccc(C(N)=O)c4)cc32)C1 | binding, competition with immobilised ligand | 1 µM | 100% |
| C=CC(=O)N1CCC(C(=O)NCC(=O)N2CCN(c3nc(-c4cnc(N)nc4C(F)F)nc(N4CCOCC4)n3)CC2)CC1 | binding, competition with immobilised ligand | 1 µM | 100% |
| N[C@H]1CCN(c2nccc(-c3cnn4ncccc34)n2)C1 | binding | 1 µM | 100% |
| CS(=O)(=O)N1CCCC(NC(=O)[C@H](CCC2CCCCC2)NC(=O)c2ccc(CNc3ncnc4c3nnn4-c3ccccc3)cc2)C1 (stereo partly drawn) | cell-free assay, competition with immobilised ligand | 0.1 µM | 98% |
| c1cnn2ncc(-c3ccnc(N4CCC45COC5)n3)c2c1 | binding | 1 µM | 93% |
| Cn1cc(Cl)c2c(Oc3c(F)cc(Nc4cc(Cl)nc(N)n4)cc3F)ccnc21 | cell-free assay, competition with immobilised ligand | 0.1 µM | 96% |
| O=C(NCCCN1CCOCC1)c1ccc(Nc2ncc(Cl)c(-c3ccc(Cl)s3)n2)cc1 | binding, competition with immobilised ligand | 1 µM | 60% |
| CC1CCCN1c1nccc(-c2cnn3ncccc23)n1 (stereo not drawn) | binding | 1 µM | 99% |
| O=C(c1ccc(Nc2nccc(-c3cc4ccccc4s3)n2)cc1)N1CCC(N2CCCC2)CC1 | binding, competition with immobilised ligand | 1 µM | 100% |
| C[C@@H]1CN(c2cc(-c3nn(C)c4ccc(OC5(C)CC5)cc34)ncn2)C[C@H](C)O1 | cell-free assay, competition with immobilised ligand | 1 µM | 99% |
| Nc1ncc2c(n1)-c1c([nH]c3ccc(C#CC4CC4)cc13)CCCC2 | binding, competition with immobilised ligand | 1 µM | 100% |
| O=C(Nc1cnc(Oc2ccc(F)cc2)nc1)N1CCc2ncccc2[C@@H]1c1ccc(F)cc1 | cell-free assay, competition with immobilised ligand | 1 µM | 88% |
| O=C(c1ccc(Nc2ncc(Cl)c(-c3cc4ccccc4s3)n2)cc1)N1CCC(N2CCCC2)CC1 | binding, competition with immobilised ligand | 1 µM | 49% |
